Measured values taken from ChEMBL document CHEMBL5252523, “Searching for New Leads for Tuberculosis: Design, Synthesis, and Biological Evaluation of Novel 2-Quinolin-4-yloxyacetamides” (J Med Chem, 2016).
pIC50: −log10 of the molar value. ≈ marks a conversion by molar mass, not a printed value.

Key:
[1] = Microsomal stability in mouse liver microsomes assessed as half life at 0.5 uM preincubated followed by NADPH addition and measured upto 30 mins by LC-MS/MS analysis; type: ADME, Microsome
[2] = Kinetic aqueous solubility of compound in phosphate buffer at pH 7.4 incubated for 1 hrs by CLND assay; type: physicochemical; conditions: read-out: Kinetic_solubility
[3] = Stability of compound in CD1 mouse blood assessed as half life at 0.5 uM incubated upto 240 mins by LC-MS/MS analysis; type: ADME, tissue-based
Summary of the method: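 Fresh CD1 mouse whole blood collected in EDTA tubes and spiked with compound. Three 300 μl aliquots were incubated at 37 °C. Supernatants were analysed by LC-MS/MS; analyte/internal standard ratios were normalised to time zero as % remaining, and half-life was taken from ln plots of % remaining.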

[4] = test system: Mycobacterium tuberculosis; assay: Antimycobacterial activity against Mycobacterium tuberculosis H37Rv ATCC 25618 expressing pATB45luc infected in PMA-stimulated human THP-1 cells assessed as inhibition of intracellular bacterial growth incubated for 4 days by BrightGlo luciferase assay; type: functional, organism-based; conditions: H37Rv ATCC 25618, THP-1, 96 h; for IC90: time 4 day
Summary of the method: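 THP-1 cells grown in RPMI-1640 with 10% FBS, 1 mM pyruvate and 2 mM L-glutamine. Cells were PMA-differentiated (40 ng/ml) while infected with single-cell Mtb H37Rv-pATB45luc at MOI 1:1 for 4 h at 37 °C in a roller bottle, then washed four times. About 10000 cells/well were added onto pre-dispensed compound (max DMSO 0.5%) and incubated 4 days at 37 °C. Luciferase luminescence was read; IC50/IC90 came from nonlinear regression of dose-response curves.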

[5] = Chromatographic hydrophobicity index, log D of the compound in phosphate buffer at pH 7.4 by UV-HPLC analysis; type: physicochemical
[6] = target: Voltage-gated inwardly rectifying potassium channel KCNH2 (Homo sapiens, UniProt Q12809); assay: Inhibition of human ERG; type: toxicity
[7] = Artificial membrane permeability of the compound incubated for 3 hrs by HPLC analysis; type: ADME; conditions: PAMPA, read-out: permeability
[8] = test system: Mycobacterium tuberculosis; assay: Antimycobacterial activity against Mycobacterium tuberculosis H37Rv ATCC 25618 assessed as inhibition of microbial growth incubated for 6 days by resazurin based assay; type: functional; conditions: H37Rv ATCC 25618, 144 h, time 6 day
Summary of the method: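 Ten two-fold dilutions made in neat DMSO, tested in Middlebrook 7H9 with the H37Rv inoculum. Controls: isoniazid from 4 μg/ml as positive control; rifampicin 1 μM as no-growth control. Plates sat sealed at 37 °C without shaking for 6 days.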

[9] = Microsomal stability in human liver microsomes assessed as half life at 0.5 uM preincubated followed by NADPH addition and measured upto 30 mins by LC-MS/MS analysis; type: ADME, Microsome
[10] = Cytotoxicity against human HepG2 cells assessed as cell growth inhibition incubated for 48 hrs by CellTiter-Glo reagent based analysis; type: toxicity
Summary of the method: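 HepG2 cells kept in Eagle's MEM with 10% heat-inactivated FBS, 1% NEAA and penicillin/streptomycin, seeded at ~3000 cells/well onto pre-dispensed compound. Incubation was 48 h at 37 °C, 5% CO2. Plates were equilibrated to room temperature, CellTiter-Glo was added, and ATP luminescence was read after 10 min as the viability read-out.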

[11] = Stability of compound in CD1 mouse blood at 0.5 uM incubated upto 240 mins in presence of NaF pretreatment by LC-MS/MS analysis; type: ADME, tissue-based; conditions: 4 h

Sequence of Voltage-gated inwardly rectifying potassium channel KCNH2 (Q12809 whole entry): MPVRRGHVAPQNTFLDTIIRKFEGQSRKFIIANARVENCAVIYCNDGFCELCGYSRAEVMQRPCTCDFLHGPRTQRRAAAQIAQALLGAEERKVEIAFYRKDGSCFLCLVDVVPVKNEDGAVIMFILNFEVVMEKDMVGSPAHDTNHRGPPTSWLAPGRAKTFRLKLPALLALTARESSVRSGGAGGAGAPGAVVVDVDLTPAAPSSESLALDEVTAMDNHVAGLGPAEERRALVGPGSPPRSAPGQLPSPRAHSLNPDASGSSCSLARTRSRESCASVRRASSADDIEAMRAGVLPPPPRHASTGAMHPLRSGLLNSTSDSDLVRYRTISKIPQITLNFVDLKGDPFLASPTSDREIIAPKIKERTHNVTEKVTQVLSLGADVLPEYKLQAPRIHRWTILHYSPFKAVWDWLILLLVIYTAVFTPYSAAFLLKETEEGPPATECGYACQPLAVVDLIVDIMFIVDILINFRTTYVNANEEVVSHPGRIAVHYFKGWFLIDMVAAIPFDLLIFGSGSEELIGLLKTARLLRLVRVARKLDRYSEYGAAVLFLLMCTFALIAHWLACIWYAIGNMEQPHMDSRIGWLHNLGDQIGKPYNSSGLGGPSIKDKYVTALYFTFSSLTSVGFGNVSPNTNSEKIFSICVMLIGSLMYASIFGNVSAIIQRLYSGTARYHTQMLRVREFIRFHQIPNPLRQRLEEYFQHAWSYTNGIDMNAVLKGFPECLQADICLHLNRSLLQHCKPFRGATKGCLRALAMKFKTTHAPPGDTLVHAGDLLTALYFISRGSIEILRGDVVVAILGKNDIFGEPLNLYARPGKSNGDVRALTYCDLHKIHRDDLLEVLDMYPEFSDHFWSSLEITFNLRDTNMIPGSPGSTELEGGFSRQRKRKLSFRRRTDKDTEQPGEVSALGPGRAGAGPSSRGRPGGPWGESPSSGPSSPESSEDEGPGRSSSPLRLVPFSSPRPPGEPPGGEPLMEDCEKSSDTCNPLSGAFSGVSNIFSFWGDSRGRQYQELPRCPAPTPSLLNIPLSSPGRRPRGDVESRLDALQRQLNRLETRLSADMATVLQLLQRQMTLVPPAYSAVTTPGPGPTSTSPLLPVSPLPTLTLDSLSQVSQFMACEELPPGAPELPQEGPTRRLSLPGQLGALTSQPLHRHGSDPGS

SMILES	half-life at 0.5 µM [1] [min]	solubility kinetic at 1 h [2] [µM]	half-life at 0.5 µM [3] [min]	pIC50 [4]	IC90 [4] [µM]	chromatographic logD [5]	pIC50 [6]	Papp at 3 h [7] [×10⁻⁶ cm/s]	MIC [8] [µM]	half-life at 0.5 µM [9] [min]	IC50 at 48 h [10] [µM]	Stability [11]
COc1ccc2nc(C)cc(OCC(=O)Nc3cc(C)cc(C)c3)c2c1	< 5	26 (≈ 9.11 µg/mL)	< 5	7.30	0.2	5.64	< 4.30	18	1.9	> 30		
COc1ccc2nc(C)cc(OCC(=O)Nc3ccccc3OC)c2c1	< 3			6.30	1.58	4.68			1.4	16	> 100	
COc1ccc2nc(C)cc(OCC(=O)Nc3ccc(Cl)cc3)c2c1		9 (≈ 3.21 µg/mL)		6.80	0.5	5.15	5.30		3		> 100	
COc1ccc(NC(=O)COc2cc(C)nc3ccc(OC)cc23)cc1		108 (≈ 38.1 µg/mL)		7.52	0.25	4.22	5.20	42	0.6		> 100	
COc1ccc2nc(C)cc(OCC(=O)Nc3cccc(C)c3)c2c1	< 5	193 (≈ 64.9 µg/mL)	< 5			4.83		35.5	2	23	39.8	
COc1ccc2nc(C)cc(OCC(=O)NC3CONC3=O)c2c1 (stereo not given)		≥ 166				0.79		< 1	> 125		> 100	
COc1ccc2nc(C)cc(OCC(=O)Nc3cc(C)c(F)c(C)c3)c2c1	< 5	31.5 (≈ 11.6 µg/mL)	< 5	7.10	0.25	5.5	< 4.30	21	2	> 30	> 100	
COc1ccc2nc(C)cc(OC(C)(C)C(=O)Nc3cc(C)cc(C)c3)c2c1	< 5	20 (≈ 7.57 µg/mL)	96			6.37			> 250	19	> 100	Stable
COc1ccc2nc(C)cc(OCc3nc4cc(C)ccc4o3)c2c1	< 5	1 (≈ 0.334 µg/mL)	> 240		5	6.12	< 4.30	8.6	5.5	15.7	> 100	
COc1ccc2nc(C)cc(OCC(=O)Nc3nc(C)c(C)s3)c2c1		31.5 (≈ 11.3 µg/mL)				4.24		44	62		> 100	
COc1ccc2nc(C)cc(OCC(=O)NNC(=O)c3ccncc3)c2c1		≥ 375				1.48		3.3	62		> 100	
COc1ccc2nc(C)cc(OCC(=O)Nc3cc(F)cc(F)c3)c2c1		13 (≈ 4.66 µg/mL)		6.40	2.51	5.13			3		> 100	
COc1ccc2nc(C)cc(OCC(=O)Nc3nccs3)c2c1		54 (≈ 17.8 µg/mL)				3.2		112	> 250		> 100	
COc1ccc2nc(C)cc(OCC(=O)Nc3ccc(S(=O)(=O)Nc4cc(C)on4)cc3)c2c1		≥ 381				2.2		1.5	125		> 100	
COc1ccc2nc(C)cc(OCC(=O)N(C)c3cc(C)cc(C)c3)c2c1		373 (≈ 136 µg/mL)				5.47		30	109		50.1	
COc1ccc2nc(C)cc(OCC(=O)Nc3ccncn3)c2c1		27.5 (≈ 8.92 µg/mL)				2.53		52.5	> 250		> 100	
COc1ccc2nc(C)cc(OCC(=O)Nc3ccc(F)cc3)c2c1		104 (≈ 35.4 µg/mL)				4.49		23	12		63.1	
COc1ccc2nc(C)cc(OCC(=O)Nc3ccc(Cl)cc3Cl)c2c1		20.5 (≈ 8.02 µg/mL)		6.10	> 50	6.4			2		> 100	
COc1ccc2nc(C)cc(OCC(=O)Nc3cc(C)ccc3OC)c2c1		9.5 (≈ 3.48 µg/mL)		6.80	0.63	5.65	5.30		2.5		> 100	
COc1ccc2nc(C)cc(OCC(=O)Nc3noc(C)c3C)c2c1		196 (≈ 66.7 µg/mL)				3.3		62.5	187		> 100	
COc1ccc2nc(C)cc(OCC(=O)Nc3cc(C)nc(C)n3)c2c1		5 (≈ 1.76 µg/mL)				3.24		1.2	> 250		> 100	
Cc1cc(C)cc(NC(=O)COc2cc(C)nc3ccc(C)cc23)c1	< 5	83 (≈ 27.8 µg/mL)	< 5			5.95		52	3.9	> 30	15.8	
COc1ccc2nc(C)cc(OCC(=O)Nc3ccccn3)c2c1		29 (≈ 9.38 µg/mL)				3.49		48	15.7		> 100	
COc1ccc2nc(C)cc(OCCNc3cc(C)cc(C)c3)c2c1	< 5	33 (≈ 11.1 µg/mL)	> 120			6.93		19	32	> 30	31.6	Stable
COc1ccc2nc(C)cc(OCC(=O)Nc3cccnc3)c2c1		32 (≈ 10.3 µg/mL)				2.46		33	62.5		> 100	
COc1ccc2nc(C)cc(OCC(=O)Nc3cc(C)ccc3C)c2c1	< 5	45.5 (≈ 15.9 µg/mL)	< 5			5.05		81	8	24	> 100	
COc1ccc2nc(C)cc(OCC(=O)Nc3ccncc3)c2c1		91.5 (≈ 29.6 µg/mL)				2.5		56	> 250		> 100	
Cc1ncc2n1-c1ccc(Cl)cc1C(c1ccccc1F)=NC2 [MIDAZOLAM]	< 5									9		
